Results reported in ChEMBL document CHEMBL1255376, “Comparative surveillance study of telavancin activity against recently collected gram-positive clinical isolates from across the United States” (2008).
Converted amounts (≈) assume the structure as drawn.

What was measured:
Format in all cases: functional
Streptococcus pyogenes = test: Antibacterial activity against Streptococcus pyogenes clinical isolate by broth microdilution method
Outline: (§1)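 MIC by CLSI broth microdilution in frozen microtiter trays holding serial dilutions of each agent, prepared from standard laboratory powders. E. faecalis ATCC 29212 and ATCC 51299, S. aureus ATCC 29213 and S. pneumoniae ATCC 49619 run in parallel as quality-control strains. Comparator susceptibility interpreted with CLSI breakpoints.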

Streptococcus agalactiae = test: Antibacterial activity against Streptococcus agalactiae clinical isolate by broth microdilution method; outline: as §1
[1] = Antibacterial activity against Streptococcus sp. Group C clinical isolate by broth microdilution method; outline: as §1
Streptococcus sp. [2] = test: Antibacterial activity against Streptococcus sp. Group F clinical isolate by broth microdilution method
Outline: (§2)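 MIC by CLSI broth microdilution in frozen microtiter trays holding serial dilutions of each agent, prepared from standard laboratory powders. Comparator susceptibility interpreted with CLSI breakpoints.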

[3] = Antibacterial activity against Streptococcus sp. Group G clinical isolate by broth microdilution method; outline: as §1
Streptococcus equinus = test: Antibacterial activity against Streptococcus bovis clinical isolate by broth microdilution method; outline: as §1
[4] = test system: Streptococcus constellatus; test: Antibacterial activity against Streptococcus constellatus clinical isolate by broth microdilution method; outline: as §1
[5] = test system: Streptococcus intermedius; test: Antibacterial activity against Streptococcus intermedius clinical isolate by broth microdilution method; outline: as §1
Streptococcus mitis = test: Antibacterial activity against Streptococcus mitis clinical isolate by broth microdilution method; outline: as §1
Streptococcus oralis = test: Antibacterial activity against Streptococcus oralis clinical isolate by broth microdilution method; outline: as §1
Streptococcus sanguinis = test: Antibacterial activity against Streptococcus sanguinis clinical isolate by broth microdilution method; outline: as §1
Streptococcus sp. [6] = test: Antibacterial activity against Streptococcus sp. clinical isolate by broth microdilution method; outline: as §2
Streptococcus pneumoniae [7] = test: Antibacterial activity against penicillin susceptible Streptococcus pneumoniae clinical isolate by broth microdilution method
Outline: (§3)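 MICs by CLSI broth microdilution in frozen trays pre-loaded with serial dilutions of each agent. Quality-control strains run in parallel: E. faecalis ATCC 29212 and ATCC 51299, S. aureus ATCC 29213, S. pneumoniae ATCC 49619. Comparator susceptibility categories follow CLSI breakpoints. Methicillin resistance in staphylococci assigned from the oxacillin MIC.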

Streptococcus pneumoniae [8] = test: Antibacterial activity against penicillin intermediate Streptococcus pneumoniae clinical isolate by broth microdilution method; outline: as §3
Streptococcus pneumoniae [9] = test: Antibacterial activity against penicillin resistant Streptococcus pneumoniae clinical isolate by broth microdilution method; outline: as §3
Staphylococcus aureus [10] = test: Antibacterial activity against methicillin-susceptible Staphylococcus aureus clinical isolate by broth microdilution method; outline: as §3
Staphylococcus aureus [11] = test: Antibacterial activity against methicillin-resistant Staphylococcus aureus clinical isolate by broth microdilution method; outline: as §3

Row | Molecule | MIC50 (Streptococcus pyogenes) | MIC90 (Streptococcus pyogenes) | MIC50 (Streptococcus agalactiae) | MIC90 (Streptococcus agalactiae) | MIC50 [1] | MIC90 [1] | MIC50 (Streptococcus sp. [2]) | MIC90 (Streptococcus sp. [2]) | MIC50 [3] | MIC90 [3] | MIC50 (Streptococcus equinus) | MIC90 (Streptococcus equinus) | MIC50 [4] | MIC90 [4] | MIC50 [5] | MIC90 [5] | MIC50 (Streptococcus mitis) | MIC90 (Streptococcus mitis) | MIC50 (Streptococcus oralis) | MIC90 (Streptococcus oralis) | further results
1 | C[C@H]1COc2c(N3CCN(C)CC3)c(F)cc3c(=O)c(C(=O)O)cn1c23.C[C@H]1COc2c(N3CCN(C)CC3)c(F)cc3c(=O)c(C(=O)O)cn1c23.O [LEVOFLOXACIN] | 0.5 µg/mL | 1 µg/mL | 0.5 µg/mL | 1 µg/mL | 0.5 µg/mL | 0.5 µg/mL | 0.5 µg/mL | 0.5 µg/mL | 0.5 µg/mL | 0.5 µg/mL | 0.5 µg/mL | 1 µg/mL | 0.5 µg/mL | 1 µg/mL | 0.5 µg/mL | 1 µg/mL | 0.5 µg/mL | 1 µg/mL | 0.5 µg/mL | 1 µg/mL | MIC50 (Streptococcus sanguinis): 0.5 µg/mL; MIC90 (Streptococcus sanguinis): 1 µg/mL; MIC50 (Streptococcus sp. [6]): 0.5 µg/mL; MIC90 (Streptococcus sp. [6]): 1 µg/mL; MIC50 (Streptococcus pneumoniae [7]): 1 µg/mL; MIC90 (Streptococcus pneumoniae [7]): 1 µg/mL; MIC50 (Streptococcus pneumoniae [8]): 0.5 µg/mL; MIC90 (Streptococcus pneumoniae [8]): 1 µg/mL; MIC50 (Streptococcus pneumoniae [9]): 0.5 µg/mL; MIC90 (Streptococcus pneumoniae [9]): 1 µg/mL
2 | CC1(C)S[C@@H]2[C@H](NC(=O)Cc3ccccc3)C(=O)N2[C@H]1C(=O)O [PENICILLIN G] | ≤ 0.06 µg/mL | ≤ 0.06 µg/mL | ≤ 0.06 µg/mL | ≤ 0.06 µg/mL | ≤ 0.06 µg/mL | ≤ 0.06 µg/mL | ≤ 0.06 µg/mL | ≤ 0.06 µg/mL | ≤ 0.06 µg/mL | ≤ 0.06 µg/mL | ≤ 0.06 µg/mL | 1 µg/mL (≈ 2.99 µM) | ≤ 0.06 µg/mL | 1 µg/mL (≈ 2.99 µM) | ≤ 0.06 µg/mL | 1 µg/mL (≈ 2.99 µM) | ≤ 0.06 µg/mL | 1 µg/mL (≈ 2.99 µM) | ≤ 0.06 µg/mL | 1 µg/mL (≈ 2.99 µM) | MIC (Streptococcus pyogenes): ≤ 0.06 µg/mL; MIC (Streptococcus agalactiae): ≤ 0.06 µg/mL; MIC [1]: ≤ 0.06 µg/mL; MIC (Streptococcus sp. [2]): ≤ 0.06 µg/mL; MIC [3]: ≤ 0.06 µg/mL; MIC (Streptococcus equinus): ≤ 0.06 µg/mL; MIC [4]: ≤ 0.06 µg/mL; MIC [5]: ≤ 0.06 µg/mL; MIC (Streptococcus mitis): ≤ 0.06 µg/mL; MIC (Streptococcus oralis): ≤ 0.06 µg/mL; MIC (Streptococcus sanguinis): ≤ 0.06 µg/mL; MIC50 (Streptococcus sanguinis): ≤ 0.06 µg/mL; MIC90 (Streptococcus sanguinis): 1 µg/mL (≈ 2.99 µM); MIC (Streptococcus sp. [6]): ≤ 0.06 µg/mL; MIC50 (Streptococcus sp. [6]): ≤ 0.06 µg/mL; MIC90 (Streptococcus sp. [6]): 1 µg/mL (≈ 2.99 µM); MIC (Streptococcus pneumoniae [7]): ≤ 0.06 µg/mL; MIC50 (Streptococcus pneumoniae [7]): ≤ 0.06 µg/mL; MIC90 (Streptococcus pneumoniae [7]): ≤ 0.06 µg/mL
3 | GENTAMICIN |  |  |  |  |  |  |  |  |  |  |  |  |  |  |  |  |  |  |  |  | MIC50 (Staphylococcus aureus [10]): 0.25 µg/mL; MIC90 (Staphylococcus aureus [10]): 0.5 µg/mL; MIC50 (Staphylococcus aureus [11]): 0.5 µg/mL; MIC90 (Staphylococcus aureus [11]): 2 µg/mL
